From ChEMBL document CHEMBL1155174, “Cross-resistance to medical and agricultural azole drugs in yeasts from the oropharynx of human immunodeficiency virus patients and from environmental Bavarian vine grapes” (2007)
≈ marks a conversion by molar mass, not a printed value.

How the values were obtained:
Format in all cases: functional
[1] = system: Hanseniaspora uvarum; experiment: Antifungal activity against sKloeckera apiculata isolates from grapes by NCCLS M27-A2 method
How it was run: (§1)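 Broth dilution per NCCLS M27-A2, with azoles serially diluted in high-resolution antifungal assay medium over 0.125–128, 0.03–64 or 0.06–128 μg/ml depending on the drug. MIC endpoints were read spectrophotometrically at 540 nm. Values are reported per species or source group as median and range.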

[2] = system: Candida albicans; experiment: Antifungal activity against Candida albicans isolates by NCCLS M27-A2 method; how it was run: as §1
[3] = system: Diutina rugosa; experiment: Antifungal activity against Candida rugosa isolates from feeding stuff by NCCLS M27-A2 method; how it was run: as §1
[4] = system: Pichia kudriavzevii; experiment: Antifungal activity against Candida krusei ATCC 6258 by NCCLS M27-A2 method; how it was run: as §1
[5] = system: Cryptococcus neoformans; experiment: Antifungal activity against Cryptococcus neoformans ATCC 90112 by NCCLS M27-A2 method
[6] = system: Rhodotorula; experiment: Antifungal activity against Rhodotorula sp. isolates from grapes by NCCLS M27-A2 method; how it was run: as §1
[7] = system: Pichia kudriavzevii; experiment: Antifungal activity against Candida krusei isolates from grapes and feeding stuffs by NCCLS M27-A2 method; how it was run: as §1
[8] = system: Nakaseomyces glabratus; experiment: Antifungal activity against Candida glabrata isolates from feeding stuffs by NCCLS M27-A2 method; how it was run: as §1
[9] = system: Pichia norvegensis; experiment: Antifungal activity against Candida norvegensis isolates from grapes by NCCLS M27-A2 method; how it was run: as §1
[10] = system: Saccharomyces cerevisiae; experiment: Antifungal activity against sSaccharomyces cerevisiae isolates from grapes by NCCLS M27-A2 method; how it was run: as §1
[11] = system: Candida albicans; experiment: Antifungal activity against Candida albicans isolates from HIV infected patient before fluconazole therapy by NCCLS M27-A2 method; how it was run: as §1
[12] = system: Pichia fermentans; experiment: Antifungal activity against Candida lambica isolates from grapes by NCCLS M27-A2 method; how it was run: as §1
[13] = system: Candida parapsilosis; experiment: Antifungal activity against Candida parapsilosis ATCC 22013 by NCCLS M27-A2 method; conditions: Lodderomyces parapsilosis
[14] = system: Saccharomycopsis; experiment: Antifungal activity against Saccharomycopsis guttulata isolates from feeding stuff by NCCLS M27-A2 method; how it was run: as §1
[15] = system: Candida albicans; experiment: Antifungal activity against Candida albicans isolates from HIV infected patient during fluconazole therapy by NCCLS M27-A2 method; how it was run: as §1
[16] = system: Starmerella stellata; experiment: Antifungal activity against sCandida stellata isolates from grapes by NCCLS M27-A2 method; how it was run: as §1
[17] = system: Candida albicans; experiment: Antifungal activity against Candida albicans isolates from animals by NCCLS M27-A2 method; how it was run: as §1
[18] = system: Wickerhamomyces anomalus; experiment: Antifungal activity against Pichia anomala isolates from grapes by NCCLS M27-A2 method; conditions: Hansenula anomala; how it was run: as §1
[19] = system: Nakaseomyces glabratus; experiment: Antifungal activity against Candida glabrata ATCC 90030 by NCCLS M27-A2 method; how it was run: as §1

Row | SMILES | MIC50 [1] | MIC50 [2] | MIC50 [3] | MIC50 [4] | MIC50 [5] | MIC50 [6] | MIC50 [7] | MIC50 [8] | MIC50 [9] | MIC50 [10] | MIC50 [11] | MIC50 [12] | MIC50 [13] | MIC50 [14] | MIC50 [15] | MIC50 [16] | MIC50 [17] | MIC50 [18] | MIC50 [19]
1 | OC(Cn1cncn1)(Cn1cncn1)c1ccc(F)cc1F [FLUCONAZOLE] | 0.5 µg/mL (≈ 1.63 µM) | 0.12 µg/mL (≈ 0.392 µM) | 1 µg/mL (≈ 3.27 µM) | 64 µg/mL (≈ 209 µM) | 8 µg/mL (≈ 26.1 µM) | 16 µg/mL (≈ 52.2 µM) | 64 µg/mL (≈ 209 µM) | 32 µg/mL (≈ 104 µM) | 128 µg/mL (≈ 418 µM) | 8 µg/mL (≈ 26.1 µM) | 2.25 µg/mL (≈ 7.35 µM) | 128 µg/mL (≈ 418 µM) | 2 µg/mL (≈ 6.53 µM) | 1 µg/mL (≈ 3.27 µM) | 128 µg/mL (≈ 418 µM) | 64 µg/mL (≈ 209 µM) | 0.25 µg/mL (≈ 0.816 µM) | 2 µg/mL (≈ 6.53 µM) | –
2 | O=c1c2cc(F)ccc2nc(-n2cncn2)n1-c1ccc(Cl)cc1Cl [FLUQUINCONAZOLE] | 0.12 µg/mL (≈ 0.319 µM) | 0.5 µg/mL (≈ 1.33 µM) | 0.12 µg/mL (≈ 0.319 µM) | 128 µg/mL (≈ 340 µM) | 0.12 µg/mL (≈ 0.319 µM) | 0.5 µg/mL (≈ 1.33 µM) | 128 µg/mL (≈ 340 µM) | 1 µg/mL (≈ 2.66 µM) | 64 µg/mL (≈ 170 µM) | 0.25 µg/mL (≈ 0.665 µM) | 0.375 µg/mL (≈ 0.997 µM) | 64 µg/mL (≈ 170 µM) | 2 µg/mL (≈ 5.32 µM) | 64 µg/mL (≈ 170 µM) | 64 µg/mL (≈ 170 µM) | 64 µg/mL (≈ 170 µM) | 0.5 µg/mL (≈ 1.33 µM) | 4 µg/mL (≈ 10.6 µM) | 32 µg/mL (≈ 85.1 µM)
3 | CCC(C)n1ncn(-c2ccc(N3CCN(c4ccc(OCC5COC(Cn6cncn6)(c6ccc(Cl)cc6Cl)O5)cc4)CC3)cc2)c1=O (stereo unspecified) [ITRACONAZOLE] | 0.25 µg/mL (≈ 0.354 µM) | 0.06 µg/mL (≈ 0.085 µM) | 0.06 µg/mL (≈ 0.085 µM) | 0.5 µg/mL (≈ 0.709 µM) | 0.5 µg/mL (≈ 0.709 µM) | 0.06 µg/mL (≈ 0.085 µM) | 1 µg/mL (≈ 1.42 µM) | 1 µg/mL (≈ 1.42 µM) | 1 µg/mL (≈ 1.42 µM) | 2 µg/mL (≈ 2.83 µM) | 0.06 µg/mL (≈ 0.085 µM) | 2 µg/mL (≈ 2.83 µM) | 0.25 µg/mL (≈ 0.354 µM) | 0.5 µg/mL (≈ 0.709 µM) | 0.75 µg/mL (≈ 1.06 µM) | 2 µg/mL (≈ 2.83 µM) | 0.12 µg/mL (≈ 0.17 µM) | 0.5 µg/mL (≈ 0.709 µM) | 4 µg/mL (≈ 5.67 µM)
4 | CC(=O)N1CCN(c2ccc(OCC3COC(Cn4ccnc4)(c4ccc(Cl)cc4Cl)O3)cc2)CC1 (stereo unspecified) [KETOCONAZOLE] | 0.25 µg/mL (≈ 0.47 µM) | 0.03 µg/mL (≈ 0.0565 µM) | 0.25 µg/mL (≈ 0.47 µM) | 2 µg/mL (≈ 3.76 µM) | 2 µg/mL (≈ 3.76 µM) | 0.5 µg/mL (≈ 0.941 µM) | 8 µg/mL (≈ 15.1 µM) | 4 µg/mL (≈ 7.53 µM) | 2 µg/mL (≈ 3.76 µM) | 2 µg/mL (≈ 3.76 µM) | 0.25 µg/mL (≈ 0.47 µM) | 4 µg/mL (≈ 7.53 µM) | 0.12 µg/mL (≈ 0.226 µM) | 2 µg/mL (≈ 3.76 µM) | 2 µg/mL (≈ 3.76 µM) | 8 µg/mL (≈ 15.1 µM) | 0.5 µg/mL (≈ 0.941 µM) | 1 µg/mL (≈ 1.88 µM) | 8 µg/mL (≈ 15.1 µM)
5 | CCCC(Cn1cncn1)c1ccc(Cl)cc1Cl (stereo unspecified) [PENCONAZOLE] | 0.5 µg/mL (≈ 1.76 µM) | 2 µg/mL (≈ 7.04 µM) | 1 µg/mL (≈ 3.52 µM) | 64 µg/mL (≈ 225 µM) | 4 µg/mL (≈ 14.1 µM) | 16 µg/mL (≈ 56.3 µM) | 128 µg/mL (≈ 450 µM) | 4 µg/mL (≈ 14.1 µM) | 64 µg/mL (≈ 225 µM) | 2 µg/mL (≈ 7.04 µM) | 0.25 µg/mL (≈ 0.88 µM) | 64 µg/mL (≈ 225 µM) | 8 µg/mL (≈ 28.2 µM) | 8 µg/mL (≈ 28.2 µM) | 12 µg/mL (≈ 42.2 µM) | 96 µg/mL (≈ 338 µM) | 2 µg/mL (≈ 7.04 µM) | 8 µg/mL (≈ 28.2 µM) | 4 µg/mL (≈ 14.1 µM)
6 | CC(C)(C)C(O)(CCc1ccc(Cl)cc1)Cn1cncn1 (stereo unspecified) [TEBUCONAZOLE] | 0.06 µg/mL (≈ 0.195 µM) | 0.06 µg/mL (≈ 0.195 µM) | 0.06 µg/mL (≈ 0.195 µM) | 32 µg/mL (≈ 104 µM) | 4 µg/mL (≈ 13 µM) | 1 µg/mL (≈ 3.25 µM) | 64 µg/mL (≈ 208 µM) | 2 µg/mL (≈ 6.5 µM) | 4 µg/mL (≈ 13 µM) | 1 µg/mL (≈ 3.25 µM) | 0.75 µg/mL (≈ 2.44 µM) | 16 µg/mL (≈ 52 µM) | 1 µg/mL (≈ 3.25 µM) | 4 µg/mL (≈ 13 µM) | 24 µg/mL (≈ 78 µM) | 64 µg/mL (≈ 208 µM) | 0.185 µg/mL (≈ 0.601 µM) | 4 µg/mL (≈ 13 µM) | 8 µg/mL (≈ 26 µM)
7 | CC(C)(C)C(O)C(Oc1ccc(Cl)cc1)n1cncn1 (stereo unspecified) [TRIADIMENOL] | 0.25 µg/mL (≈ 0.845 µM) | 2 µg/mL (≈ 6.76 µM) | 1 µg/mL (≈ 3.38 µM) | 32 µg/mL (≈ 108 µM) | 4 µg/mL (≈ 13.5 µM) | 64 µg/mL (≈ 216 µM) | 64 µg/mL (≈ 216 µM) | 8 µg/mL (≈ 27 µM) | 64 µg/mL (≈ 216 µM) | 8 µg/mL (≈ 27 µM) | 2 µg/mL (≈ 6.76 µM) | 128 µg/mL (≈ 433 µM) | 16 µg/mL (≈ 54.1 µM) | 16 µg/mL (≈ 54.1 µM) | 64 µg/mL (≈ 216 µM) | 128 µg/mL (≈ 433 µM) | 1.5 µg/mL (≈ 5.07 µM) | 16 µg/mL (≈ 54.1 µM) | 8 µg/mL (≈ 27 µM)
8 | C[C@@H](c1ncncc1F)[C@](O)(Cn1cncn1)c1ccc(F)cc1F [VORICONAZOLE] | 0.03 µg/mL (≈ 0.0859 µM) | 0.03 µg/mL (≈ 0.0859 µM) | 0.03 µg/mL (≈ 0.0859 µM) | 1 µg/mL (≈ 2.86 µM) | 0.25 µg/mL (≈ 0.716 µM) | 0.06 µg/mL (≈ 0.172 µM) | 1 µg/mL (≈ 2.86 µM) | 0.25 µg/mL (≈ 0.716 µM) | 2 µg/mL (≈ 5.73 µM) | 0.5 µg/mL (≈ 1.43 µM) | 0.03 µg/mL (≈ 0.0859 µM) | 2 µg/mL (≈ 5.73 µM) | 0.06 µg/mL (≈ 0.172 µM) | 0.12 µg/mL (≈ 0.344 µM) | 1.5 µg/mL (≈ 4.29 µM) | 1 µg/mL (≈ 2.86 µM) | 0.03 µg/mL (≈ 0.0859 µM) | 0.25 µg/mL (≈ 0.716 µM) | 2 µg/mL (≈ 5.73 µM)
